The source of these data is ChEMBL document CHEMBL1129651, “3-Phenyl-substituted imidazo[1,5-alpha]quinoxalin-4-ones and imidazo[1,5-alpha]quinoxaline ureas that have high affinity at the GABAA/benzodiazepine receptor complex” (J Med Chem, 1996).

For experiment [1], the species on record is Mus musculus. In words: Antagonism of benzodiazepine traction in mice. The class given is functional. Put shortly: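 Male CF-1 mice given triazolam 1 mg/kg ip together with test compound ip, starting at 100 mg/kg, in 0.25% aqueous methyl cellulose. Dose-response run on 0.5 log scale. Loss of traction scored 15 min later. Absence of the expected loss marks antagonism. ED50 taken from lower doses.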

The subject of experiment [2] is Rattus norvegicus. Put plainly: Ability to antagonize metrazole-induced seizures (clonic and tonic) in rats after intraperitoneal injection. The settings on record: ip.
Experiment [3] deals with GABA-A receptor; anion channel (Rattus norvegicus) (UniProt O09028+P15431+P18506+P18508+P19969+P20236+P23574+P23576+P28471+P28473+P30191+P62813+P63079+P63138+Q91ZM7+Q9ES14).
In experiment [4] the target is GABA-A receptor; anion channel. Put plainly: Binding affinity against benzodiazepine receptor (BzR) in rat cortical membranes determined by competition experiments with radiolabeled [3H]flunitrazepam (Fnz). The class given is cell membranes.
The species entered for experiment [5] is Mus musculus. Put plainly: Compound was tested for ethanol potentiation expressed as loss of righting reflex (anesthesia). The class given is functional. The procedure, abridged: (§1)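 Male CF-1 mice given 50% aqueous ethanol orally (7.5 mL/kg) plus test compound sc in 0.25% aqueous methyl cellulose (10 mL/kg). Tested 30 min later. Traction: hindlimb placed on wire within 10 s when suspended by forepaws. Righting: rolls onto feet within 10 s when released on its back. Six mice per dose; ED50s determined.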

The species entered for experiment [6] is Mus musculus. In words: Compound was tested for ethanol potentiation expressed as the loss of traction response (muscle relaxation). The class given is functional. Put shortly:
as §1

The species named for experiment [7] is Mus musculus. Put plainly: Acute electroshock physical dependence activity (drug MA50/V122 MA50). The class given is functional. Put shortly: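 Male CF-1 mice, 10/group, dosed sc twice daily for 3 days (0800, then 2 times that dose at 1600). Flumazenil 2.5 mg/kg iv in 5% aqueous N,N-dimethylacetamide given 24 h after the last dose. 5 min later electroshock seizure threshold estimated by up-down method (0.05 log steps; transpinnal 0.6 ms pulses, 100 Hz, 0.2 s). Comparison is against a saline-treated, flumazenil-injected control group.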

SMILES strings stand for the structures.

With `CC1CN(C(=O)N2Cc3c(-c4ccc(F)cc4)ncn3-c3ccc(F)cc32)CC(C)N1` (stereo unspecified), the results for the median effective dose (ED50) in experiment [1] and in experiment [2] were more than 30 mg/kg and 0.5 mg/kg, respectively. For the same molecule, in experiment [3], the TBPS shift turned out to be 0.72. Moreover, the Ki in experiment [4] was 0.00249 µM.
In the case of `CC(C)n1c(=O)c2c(-c3cccc(F)c3)ncn2c2ccccc21`, the ED50 in experiment [2] was more than 50 mg/kg. Besides, the TBPS shift in experiment [3] stood at 0.31. In experiment [4], this molecule registered a Ki of 0.48 µM.
Consider `CN(C)C(=O)N1Cc2c(-c3ccc(F)cc3)ncn2-c2ccccc21`, for which the median effective dose (ED50) was 4.9 mg/kg in experiment [1], 4.4 mg/kg in experiment [2], more than 30 mg/kg in experiment [5] and 11 mg/kg in experiment [6]. In experiment [3], the TBPS shift was determined as 0.53. For the same molecule, the Activity in experiment [7] is 0.87. The molecule also came in with a Ki in experiment [4] of 0.00296 µM.
`CN(C)C(=O)N1c2ccccc2-n2cnc(-c3ccc(F)cc3)c2C1(C)C`: the 50% effective dose (ED50) in experiment [2] is more than 50 mg/kg. The TBPS shift in experiment [3] was 0.49. Moreover, the Ki in experiment [4] turned out to be 0.163 µM.
As to `O=C(c1ccccc1F)N1Cc2c(-c3ccc(F)cc3)ncn2-c2ccccc21`, the TBPS shift in experiment [3] is 0.84. Moreover, the affinity in experiment [4] corresponds to a Ki of 0.0424 µM.
In experiment [2], `CC(C)n1c(=O)c2c(-c3ccc(Cl)cc3)ncn2c2ccccc21` yielded an ED50 of more than 50 mg/kg. Besides, the TBPS shift in experiment [3] was 0.74.
For the molecule `O=C(N1CCOCC1)N1Cc2c(-c3ccc(F)cc3)ncn2-c2ccc(Cl)cc21`, the 50% effective dose (ED50) in experiment [1] was more than 30 mg/kg; in experiment [2] it was 0.76 mg/kg; in experiment [5] it was 27 mg/kg; in experiment [6], 11 mg/kg. Moreover, the TBPS shift in experiment [3] turned out to be 1.05. In experiment [7], this molecule showed an Activity of 0.62. In experiment [4], the Ki worked out at 0.0152 µM.
In turn, `COc1ccccc1-c1ncn2c1c(=O)n(C(C)C)c1ccccc12` had a Ki in experiment [4] of more than 10 µM.
With `COc1ccc(-c2ncn3c2CN(C(=O)N2CC(C)NC(C)C2)c2ccccc2-3)cc1` (stereo unspecified), the figures for the ED50 in experiment [1] and in experiment [2] were more than 30 mg/kg and 0.8 mg/kg, respectively. In addition, the TBPS shift in experiment [3] came to 0.31. Further, the Activity in experiment [7] was determined as 0.47. Further, the inhibition constant (Ki) in experiment [4] came out at 0.00139 µM.
Take `CN1C(=O)CN=C(c2ccccc2)c2cc(Cl)ccc21` [DIAZEPAM]: the ED50 in experiment [2] amounted to 0.5 mg/kg; in experiment [5] it was 0.86 mg/kg; in experiment [6] it was 0.54 mg/kg. The Activity in experiment [7] came out at 18.2.
On to `CC(C)n1c(=O)c2c(-c3ccc(F)cc3)ncn2c2ccc(F)cc21`, for which the ED50 in experiment [2] was more than 50 mg/kg. Moreover, the TBPS shift in experiment [3] was determined as 0.8. Moreover, in experiment [4], affinity was put at a Ki of 0.0594 µM.
As to `O=C(N1CCOCC1)N1Cc2c(-c3ccc(F)cc3)ncn2-c2cccc(Cl)c21`, in experiment [2], it took a dose of 3.7 mg/kg to reach the 50% effect level (ED50). Further, in experiment [3], the TBPS shift came out at 0.44. Further, the Activity in experiment [7] amounted to 0.86. The molecule further displayed an inhibition constant Ki in experiment [4] of 0.00297 µM.
`Cc1ccc(-c2ncn3c2C(C)(C)N(C(=O)N2CCCC2)c2ccccc2-3)cc1` showed a median effective dose (ED50) in experiment [2] of 17.7 mg/kg. Moreover, the TBPS shift in experiment [3] was 1.05. The affinity in experiment [4], expressed as Ki, was 0.035 µM.
`CC(C)n1c(=O)c2c(-c3ccccc3)ncn2c2ccc(F)cc21` gave an ED50 in experiment [2] of more than 50 mg/kg. Besides, the TBPS shift in experiment [3] came out at 0.77. In experiment [4], this molecule yielded an inhibition constant Ki of 0.0396 µM.
`Cc1ccc(-c2ncn3c2CN(C(=O)N2CCCC2)c2ccccc2-3)cc1`: the TBPS shift in experiment [3] was found to be 1.19. Further, the Ki in experiment [4] was determined as 0.00154 µM.
Molecule `NC(=O)N1Cc2c(-c3ccc(F)cc3)ncn2-c2ccccc21` registered an ED50 in experiment [2] of more than 50 mg/kg. The TBPS shift in experiment [3] came out at 0.29. In experiment [4], this molecule showed an inhibition constant (Ki) of 0.216 µM.
On to `O=C(c1cccc(F)c1)N1Cc2c(-c3ccc(F)cc3)ncn2-c2ccccc21`, for which the ED50 in experiment [2] was determined as 1.3 mg/kg. The TBPS shift in experiment [3] came out at 1.06. Further, the Activity in experiment [7] came to 0.87. This molecule registered an inhibition constant Ki in experiment [4] of 0.00591 µM.
In turn, `Cc1ccc(-c2ncn3c2c(=O)n(C(C)C)c2ccccc23)cc1` came in with an ED50 in experiment [2] of more than 50 mg/kg. Further, the TBPS shift in experiment [3] amounted to 1.09. The molecule further yielded a Ki in experiment [4] of 0.174 µM.
On to `CC1(C)c2c(-c3ccc(F)cc3)ncn2-c2ccccc2N1C(=O)N1CCCC1`, for which, in experiment [2], the ED50 was more than 50 mg/kg. The TBPS shift in experiment [3] was 0.6. For the same molecule, the affinity in experiment [4] corresponds to a Ki of 0.0126 µM.
On the same counts, the results for `CC(C)n1c(=O)c2c(-c3ccccc3)ncn2c2ccccc21` are more than 50 mg/kg, 0.31 and 0.0385 µM.
For `O=C(N1CCCC1)N1Cc2c(-c3ccccc3)ncn2-c2ccccc21`, in experiment [3], the TBPS shift was determined as 0.69.
For the molecule `CC(C)(C)NC(=O)N1Cc2c(-c3ccc(F)cc3)ncn2-c2ccccc21`, the ED50 in experiment [2] is more than 50 mg/kg. In experiment [3], the TBPS shift was 1.02. In experiment [4], this molecule registered an inhibitory constant (Ki) of 0.283 µM.
On to `CC1CN(C(=O)N2Cc3c(-c4ccc(F)cc4)ncn3-c3cccc(Cl)c32)CC(C)N1` (stereo unspecified), for which the values for the 50% effective dose (ED50) in experiment [1] and in experiment [2] were more than 30 mg/kg and 1.8 mg/kg, respectively. Further, in experiment [3], the TBPS shift stood at 0.31. Affinity in experiment [4] was put at a Ki of 0.0334 µM.
Molecule `Cc1ccc(-c2ncn3c2C(C)(C)N(C(=O)N(C)C)c2ccccc2-3)cc1` gave an ED50 in experiment [2] of more than 50 mg/kg. Besides, the TBPS shift in experiment [3] was 0.71. This molecule also showed a Ki in experiment [4] of 0.334 µM.
On the same counts, the results for `COC(=O)N1Cc2c(-c3ccc(F)cc3)ncn2-c2ccccc21` are more than 50 mg/kg, 0.53 and 0.0472 µM.
Regarding `COc1ccc(-c2ncn3c2c(=O)n(C(C)C)c2ccccc23)cc1`, the ED50 in experiment [2] was 12.5 mg/kg; in experiment [5], more than 30 mg/kg; in experiment [6] it was more than 30 mg/kg. In addition, the TBPS shift in experiment [3] was 0.75. This molecule also showed a Ki in experiment [4] of 0.0317 µM.
Turning to `CC1CN(C(=O)N2Cc3c(-c4ccc(F)cc4)ncn3-c3ccc(F)cc32)CC(C)N1C` (stereo unspecified), the ED50 in experiment [2] is 1.3 mg/kg. Besides, in experiment [3], the TBPS shift was 0.64. For the same molecule, the Activity in experiment [7] came out at 0.59.
For `CN(C)C(=O)N1Cc2c(-c3ccccc3)ncn2-c2ccccc21`, in experiment [3], the TBPS shift was 0.4. The molecule further had a Ki in experiment [4] of 0.00341 µM.
The like results for `CN(C)C(=O)N1c2ccccc2-n2cnc(-c3ccccc3)c2C1(C)C` were, in that order, 0.45 and 0.478 µM.
For the molecule `Cc1ccc(-c2ncn3c2CN(C(=O)N(C)C)c2ccccc2-3)cc1`, the 50% effective dose (ED50) in experiment [2] stood at 4.4 mg/kg. The molecule also yielded an Activity in experiment [7] of 0.87. The molecule further registered a Ki in experiment [4] of 0.0111 µM.
`CCNC(=O)N1Cc2c(-c3ccc(F)cc3)ncn2-c2ccccc21`: the ED50 in experiment [2] was more than 50 mg/kg. For the same molecule, the TBPS shift in experiment [3] is 0.42. Also, in experiment [4], the Ki was 0.0486 µM.
Turning to `CC1CN(C(=O)N2Cc3c(-c4ccc(F)cc4)ncn3-c3cccc(Cl)c32)CC(C)N1C` (stereo unspecified), the 50% effective dose (ED50) is more than 30 mg/kg in experiment [1] and 1.8 mg/kg in experiment [2]. The TBPS shift in experiment [3] stood at 0.62. In experiment [7], this molecule yielded an Activity of 0.8. In experiment [4], this molecule showed a Ki of 0.0474 µM.
Consider `O=C(c1ccc(F)cc1)N1Cc2c(-c3ccc(F)cc3)ncn2-c2ccccc21`, for which, in experiment [2], the ED50 was determined as 29.7 mg/kg. In experiment [3], the TBPS shift was determined as 0.82. Affinity in experiment [4] was put at a Ki of 0.0205 µM.
In experiment [2], `O=C(N1CCOCC1)N1Cc2c(-c3ccc(F)cc3)ncn2-c2ccccc21` yielded an ED50 of 0.3 mg/kg. For the same molecule, the TBPS shift in experiment [3] was found to be 0.54. Besides, the Activity in experiment [7] was 0.67. Further, the inhibition constant (Ki) in experiment [4] was 0.00161 µM.
As for `CC1CN(C(=O)N2Cc3c(-c4ccc(F)cc4)ncn3-c3ccccc32)CC(C)N1C` (stereo unspecified), the figures for the 50% effective dose (ED50) in experiment [1] and in experiment [2] were more than 30 mg/kg and 13 mg/kg, respectively. The TBPS shift in experiment [3] was 0.31. This molecule had an Activity in experiment [7] of 0.8. This molecule registered a Ki in experiment [4] of 0.0132 µM.
Take `COc1ccc(-c2ncn3c2c(=O)n(C(C)C)c2cc(F)ccc23)cc1`: the ED50 in experiment [2] was more than 50 mg/kg. In addition, the TBPS shift in experiment [3] is 0.97. In experiment [4], this molecule returned a Ki of 0.0815 µM.
